{
  "source": "ChEMBL document CHEMBL1157704",
  "about": "“Potent activity against K562 cells by polyamide-seco-CBI conjugates targeting histone H4 genes” (Bioorg Med Chem, 2010)",
  "key": {"K562 [1]": {"system": "K562", "experiment": "Induction of apoptosis in human K562 cells assessed as early apoptotic cells at 125 nM after 48 hrs by annexin-V FITC and propidium iodide staining-based FACS analysis", "type": "functional", "outline": "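K562 cells were exposed to conjugate in culture medium for 48 h, then stained with annexin V-FITC plus propidium iodide. Cell populations were quantified by flow cytometry.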"}, "K562 [2]": {"system": "K562", "experiment": "Effect on UBE2W gene expression in human K562 cells assessed as change in mRNA transcript expression at 10 nM after 48 hrs by DNA microarray analysis relative to control", "type": "functional", "outline": "(§1)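 K562 CML cells (b3a2 Bcr-Abl) kept under standard culture conditions were exposed to 10 nM conjugate and harvested at 6, 12, 24 and 48 h. Untreated controls were harvested at 48 h. Whole-transcript oligonucleotide microarray profiling was done, and changes of at least twofold versus control were scored.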"}, "K562 [3]": {"system": "K562", "experiment": "Effect on SUPT3H gene expression in human K562 cells assessed as change in mRNA transcript expression at 10 nM after 48 hrs by DNA microarray analysis relative to control", "type": "functional", "outline": "(§2)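 K562 CML cells (b3a2 Bcr-Abl) in standard ATCC-recommended culture, exposed once to 10 nM conjugate and harvested at 48 h. Untreated controls were also collected at 48 h. Transcripts were profiled on Human Gene 1.0 ST whole-genome oligonucleotide arrays, and each treated level was expressed relative to the untreated control, with a cutoff of at least twofold change.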"}, "K562 [4]": {"system": "K562", "experiment": "Effect on HIST1H2B gene expression in human K562 cells assessed as change in mRNA transcript expression at 10 nM after 48 hrs by DNA microarray analysis relative to control", "type": "functional", "outline": "(§3)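 Transcripts were profiled on Affymetrix GeneChip Human Gene 1.0 ST arrays in K562 cells treated at 10 nM. Treated cells were collected at 6, 12, 24 and 48 h; untreated controls were collected at 48 h. Transcripts changed at least twofold versus control were scored.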"}, "K562 [5]": {"system": "K562", "experiment": "Effect on HIST1H2AC gene expression in human K562 cells assessed as change in mRNA transcript expression at 10 nM after 48 hrs by DNA microarray analysis relative to control", "type": "functional", "outline": "as §3"}, "K562 [6]": {"system": "K562", "experiment": "Effect on HIST1H1C gene expression in human K562 cells assessed as change in mRNA transcript expression at 10 nM after 48 hrs by DNA microarray analysis relative to control", "type": "functional", "outline": "as §3"}, "K562 [7]": {"system": "K562", "experiment": "Effect on LGALS3BP gene expression in human K562 cells assessed as change in mRNA transcript expression at 10 nM after 48 hrs by DNA microarray analysis relative to control", "type": "functional", "outline": "as §2"}, "K562 [8]": {"system": "K562", "experiment": "Effect on HSPA1A gene expression in human K562 cells assessed as change in mRNA transcript expression at 10 nM after 48 hrs by DNA microarray analysis relative to control", "type": "functional", "outline": "as §2"}, "K562 [9]": {"system": "K562", "experiment": "Effect on HIST1H3F gene expression in human K562 cells assessed as change in mRNA transcript expression at 10 nM after 48 hrs by DNA microarray analysis relative to control", "type": "functional", "outline": "as §3"}, "K562 [10]": {"system": "K562", "experiment": "Effect on RHCE/RHD gene expression in human K562 cells assessed as change in mRNA transcript expression at 10 nM after 48 hrs by DNA microarray analysis relative to control", "type": "functional", "outline": "as §2"}, "K562 [11]": {"system": "K562", "experiment": "Effect on ITGA2B gene expression in human K562 cells assessed as change in mRNA transcript expression at 10 nM after 48 hrs by DNA microarray analysis relative to control", "type": "functional", "outline": "as §2"}, "K562 [12]": {"system": "K562", "experiment": "Cytotoxicity against human K562 cells by MTS assay", "type": "functional, cell-based", "outline": "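Proliferation of K562 cells (ATCC, standard culture) was read as mitochondrial conversion of the MTS tetrazolium to formazan, using the CellTiter 96 Aqueous One reagent. EC50 was derived from these readings.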"}, "K562 [13]": {"system": "K562", "experiment": "Induction of apoptosis in human K562 cells assessed as non-viable necrotic cells at 250 nM after 48 hrs by annexin-V FITC and propidium iodide staining-based FACS analysis", "type": "functional", "outline": "(§4)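 Treated K562 cells […] stained with Annexin V-FITC/propidium iodide. Apoptosis was scored by two-dimensional flow cytometry at a core FACS facility.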"}, "K562 [14]": {"system": "K562", "experiment": "Effect on BBS9 gene expression in human K562 cells assessed as change in mRNA transcript expression at 10 nM after 48 hrs by DNA microarray analysis relative to control", "type": "functional", "outline": "as §3"}, "K562 [15]": {"system": "K562", "experiment": "Effect on HIST1H3B gene expression in human K562 cells assessed as change in mRNA transcript expression at 10 nM after 48 hrs by DNA microarray analysis relative to control", "type": "functional", "outline": "as §3"}, "K562 [16]": {"system": "K562", "experiment": "Effect on PLCB2 gene expression in human K562 cells assessed as change in mRNA transcript expression at 10 nM after 48 hrs by DNA microarray analysis relative to control", "type": "functional", "outline": "as §2"}, "K562 [17]": {"system": "K562", "experiment": "Induction of apoptosis in human K562 cells assessed as late apoptotic cells at 250 nM after 48 hrs by annexin-V FITC and propidium iodide staining-based FACS analysis", "type": "functional", "outline": "as §4"}, "K562 [18]": {"system": "K562", "experiment": "Effect on NTS gene expression in human K562 cells assessed as change in mRNA transcript expression at 10 nM after 48 hrs by DNA microarray analysis relative to control", "type": "functional", "outline": "as §2"}, "K562 [19]": {"system": "K562", "experiment": "Effect on PSMB6 gene expression in human K562 cells assessed as change in mRNA transcript expression at 10 nM after 48 hrs by DNA microarray analysis relative to control", "type": "functional", "outline": "as §2"}, "K562 [20]": {"system": "K562", "experiment": "Effect on BAMBI gene expression in human K562 cells assessed as change in mRNA transcript expression at 10 nM after 48 hrs by DNA microarray analysis relative to control", "type": "functional", "outline": "as §3"}, "K562 [21]": {"system": "K562", "experiment": "Effect on NDUFS4 gene expression in human K562 cells assessed as change in mRNA transcript expression at 10 nM after 48 hrs by DNA microarray analysis relative to control", "type": "functional", "outline": "as §2"}, "K562 [22]": {"system": "K562", "experiment": "Effect on PRG2 gene expression in human K562 cells assessed as change in mRNA transcript expression at 10 nM after 48 hrs by DNA microarray analysis relative to control", "type": "functional", "outline": "as §2"}, "K562 [23]": {"system": "K562", "experiment": "Effect on IMMP2L gene expression in human K562 cells assessed as change in mRNA transcript expression at 10 nM after 48 hrs by DNA microarray analysis relative to control", "type": "functional", "outline": "as §2"}, "K562 [24]": {"system": "K562", "experiment": "Effect on TRY6/PRS gene expression in human K562 cells assessed as change in mRNA transcript expression at 10 nM after 48 hrs by DNA microarray analysis relative to control", "type": "functional", "outline": "as §1"}, "K562 [25]": {"system": "K562", "experiment": "Effect on TPK1 gene expression in human K562 cells assessed as change in mRNA transcript expression at 10 nM after 48 hrs by DNA microarray analysis relative to control", "type": "functional", "outline": "as §1"}, "K562 [26]": {"system": "K562", "experiment": "Effect on RHD/RHCE gene expression in human K562 cells assessed as change in mRNA transcript expression at 10 nM after 48 hrs by DNA microarray analysis relative to control", "type": "functional", "outline": "as §2"}, "K562 [27]": {"system": "K562", "experiment": "Effect on HTR1F gene expression in human K562 cells assessed as change in mRNA transcript expression at 10 nM after 48 hrs by DNA microarray analysis relative to control", "type": "functional", "outline": "as §2"}, "K562 [28]": {"system": "K562", "experiment": "Effect on HIST1H3D gene expression in human K562 cells assessed as change in mRNA transcript expression at 10 nM after 48 hrs by DNA microarray analysis relative to control", "type": "functional", "outline": "as §3"}},
  "data": [
    {"smiles": "CC(=O)Nc1cn(C)c(C(=O)Nc2cn(C)c(C(=O)NCCC(=O)Nc3cn(C)c(C(=O)NCCCC(=O)Nc4cc(C(=O)Nc5cn(C)c(C(=O)Nc6ccc7[nH]c(C(=O)N8CC(CCl)c9c8cc(O)c8ccccc98)cc7c6)n5)n(C)c4)n3)n2)n1", "note": "(stereo not drawn)", "values": [
      {"measurement": "Activity", "setting": "K562 [1]", "result": 8.41, "unit": "%"},
      {"measurement": "fold change (FC)", "setting": "K562 [2]", "result": ">=2"},
      {"measurement": "fold change (FC)", "setting": "K562 [3]", "result": ">=2"},
      {"measurement": "fold change (FC)", "setting": "K562 [4]", "result": ">=2"},
      {"measurement": "fold change (FC)", "setting": "K562 [5]", "result": ">=2"},
      {"measurement": "fold change (FC)", "setting": "K562 [6]", "result": ">=2"},
      {"measurement": "fold change (FC)", "setting": "K562 [7]", "result": ">=2"},
      {"measurement": "fold change (FC)", "setting": "K562 [8]", "result": ">=2"},
      {"measurement": "fold change (FC)", "setting": "K562 [9]", "result": ">=2"},
      {"measurement": "fold change (FC)", "setting": "K562 [10]", "result": ">=2"},
      {"measurement": "fold change (FC)", "setting": "K562 [11]", "result": ">=2"},
      {"measurement": "EC50", "setting": "K562 [12]", "result": 97, "unit": "nM"},
      {"measurement": "Activity", "setting": "K562 [13]", "result": 2.58, "unit": "%"},
      {"measurement": "fold change (FC)", "setting": "K562 [14]", "result": ">=2"},
      {"measurement": "fold change (FC)", "setting": "K562 [15]", "result": ">=2"},
      {"measurement": "fold change (FC)", "setting": "K562 [16]", "result": ">=2"},
      {"measurement": "Activity", "setting": "K562 [17]", "result": 8.53, "unit": "%"},
      {"measurement": "fold change (FC)", "setting": "K562 [18]", "result": ">=2"},
      {"measurement": "fold change (FC)", "setting": "K562 [19]", "result": ">=2"},
      {"measurement": "fold change (FC)", "setting": "K562 [20]", "result": ">=2"},
      {"measurement": "fold change (FC)", "setting": "K562 [21]", "result": ">=2"},
      {"measurement": "fold change (FC)", "setting": "K562 [22]", "result": ">=2"},
      {"measurement": "fold change (FC)", "setting": "K562 [23]", "result": ">=2"},
      {"measurement": "fold change (FC)", "setting": "K562 [24]", "result": ">=2"},
      {"measurement": "fold change (FC)", "setting": "K562 [25]", "result": ">=2"},
      {"measurement": "fold change (FC)", "setting": "K562 [26]", "result": ">=2"},
      {"measurement": "fold change (FC)", "setting": "K562 [27]", "result": ">=2"},
      {"measurement": "fold change (FC)", "setting": "K562 [28]", "result": ">=2"}
    ]}
  ]
}
